Source: ChEMBL document CHEMBL1255365, “In vitro antifungal susceptibility and molecular characterization of clinical isolates of Fusarium verticillioides (F. moniliforme) and Fusarium thapsinum” (2008)
In brackets after ≈: the same amount, converted by molar mass.

What was measured:
Assay type in all cases: functional
Fusarium verticillioides [1] = test: Antifungal activity against Fusarium moniliforme clade 2 by microdilution method
Method in brief: (§1)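 Clinical isolates grown on potato dextrose agar for 7 days at 25°C. Susceptibility tested by modified NCCLS (2002) broth microdilution reference method for filamentous fungi. Final inoculum 4 × 10^3 to 5 × 10^4 conidia/ml. Final drug ranges: 64–0.12 μg/ml for fluconazole and flucytosine, 128–0.25 μg/ml for micafungin, 16–0.03 μg/ml for the other azoles, amphotericin B and terbinafine.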

Fusarium verticillioides [2] = test: Antifungal activity against Fusarium moniliforme clade 1 by microdilution method; method in brief: as §1
Fusarium verticillioides [3] = test: Antifungal activity against Fusarium moniliforme clade 3 by microdilution method; method in brief: as §1
[4] = Antifungal activity against Fusarium thapsinum by microdilution method; conditions: Gibberella thapsina; method in brief: as §1

SMILES	MIC (Fusarium verticillioides [1]) [µg/mL]	MIC (Fusarium verticillioides [2]) [µg/mL]	MIC (Fusarium verticillioides [3]) [µg/mL]	MIC [4] [µg/mL]
C[C@@H](n1cnc2cc(Cl)ccc2c1=O)[C@](O)(Cn1cncn1)c1ccc(F)cc1F [ALBACONAZOLE]	3.56 (≈ 8.24 µM)	3.03 (≈ 7.02 µM)	5.66 (≈ 13.1 µM)	18.4 (≈ 42.6 µM)
C[C@@H]1[C@H](O)[C@@H](C)/C=C/C=C/C=C/C=C/C=C/C=C/C=C/[C@H](O[C@@H]2O[C@H](C)[C@@H](O)[C@H](N)[C@@H]2O)C[C@@H]2O[C@](O)(C[C@@H](O)C[C@@H](O)[C@H](O)CC[C@@H](O)C[C@@H](O)CC(=O)O[C@H]1C)C[C@H](O)[C@H]2C(=O)O [AMPHOTERICIN B]	2.24 (≈ 2.42 µM)	2.41 (≈ 2.61 µM)	2 (≈ 2.16 µM)	2.64 (≈ 2.86 µM)
CCC(C)n1ncn(-c2ccc(N3CCN(c4ccc(OCC5COC(Cn6cncn6)(c6ccc(Cl)cc6Cl)O5)cc4)CC3)cc2)c1=O (configuration not stated) [ITRACONAZOLE]	> 16	12.7 (≈ 18 µM)	> 16	> 16
CC(=O)N1CCN(c2ccc(OCC3COC(Cn4ccnc4)(c4ccc(Cl)cc4Cl)O3)cc2)CC1 (configuration not stated) [KETOCONAZOLE]	8 (≈ 15.1 µM)	2 (≈ 3.76 µM)	8 (≈ 15.1 µM)	> 16
CC[C@@H]([C@H](C)O)n1ncn(-c2ccc(N3CCN(c4ccc(OC[C@@H]5CO[C@@](Cn6cncn6)(c6ccc(F)cc6F)C5)cc4)CC3)cc2)c1=O [POSACONAZOLE]	0.89 (≈ 1.27 µM)	0.79 (≈ 1.13 µM)	1 (≈ 1.43 µM)	> 16
C[C@@H](c1nc(-c2ccc(C#N)cc2)cs1)[C@](O)(Cn1cncn1)c1ccc(F)cc1F [RAVUCONAZOLE]	2.24 (≈ 5.12 µM)	1.45 (≈ 3.31 µM)	4 (≈ 9.14 µM)	18.4 (≈ 42 µM)
CN(C/C=C/C#CC(C)(C)C)Cc1cccc2ccccc12 [TERBINAFINE]	0.31 (≈ 1.06 µM)	0.21 (≈ 0.721 µM)	0.25 (≈ 0.858 µM)	0.44 (≈ 1.51 µM)
C[C@@H](c1ncncc1F)[C@](O)(Cn1cncn1)c1ccc(F)cc1F [VORICONAZOLE]	2.83 (≈ 8.1 µM)	2 (≈ 5.73 µM)	2 (≈ 5.73 µM)	2.64 (≈ 7.56 µM)
